# Measurements from different studies.
# Protocols differ between the studies behind these lines. pIC50: −log10 of the molar value.
# Read-out: cell growth or viability
Structure (SMILES),cell line,assay,conditions,pIC50
Cc1cnc(CNC(=O)c2c(=O)c3ccc(N4CCCN(C)CC4)nc3n3c2sc2ccccc23)cn1,THLE3,imaging,72 h,5.60
O=[N+]([O-])c1ccc(O)c(C=NNc2ccc(Cl)cc2)c1,HEK-293T,MTT,24 h,4.94
COc1ccc(NC(=O)Nc2ccc(-c3cn(Cc4ccc(Br)cc4)nn3)cc2)cc1,Huh-7,CCK-8,72 h,< 4.30
Cc1nc(Nc2ncc(C(=O)Nc3c(C)cccc3Cl)s2)cc(N2CC[C@H](O)C2)n1,Ramos,ATP luminescence,72 h,< 5.00
O=[N+]([O-])c1cc(Br)c(O)c(C=NNc2ccc(Br)cc2)c1,HEK-293T,MTT,24 h,4.91
COc1ccc(NC(=O)NCc2cn(Cc3ccc(Br)cc3)nn2)cc1,Huh-7,CCK-8,72 h,< 4.30
Cc1nnc(-c2nn(Cc3ccc(Cl)cc3Cl)c3ccccc23)o1,HepG2,,48 h,4.38
COC(=O)c1ccc2c(c1)NC(=O)/C2=C(\Nc1ccc(N(C)C(=O)CN2CCN(C)CC2)cc1)c1ccccc1,HEK-293T,MTT,24 h,6.10
O=C(Nc1ccc(Cl)cc1)Nc1cccc(-c2cn(Cc3cccc(Cl)c3)nn2)c1,Huh-7,CCK-8,72 h,4.82
O=c1[nH]cc(F)c(=O)[nH]1,Huh-7,CCK-8,72 h,4.76
COc1cccc2c1C(=O)c1c(O)c3c(c(O)c1C2=O)C[C@@](O)(C(=O)CO)C[C@@H]3O[C@H]1C[C@H](N)[C@H](O)[C@H](C)O1,Huh-7,ATP luminescence,72 h,6.22
CN1CCN(c2ccc(Nc3c4ccccc4nc4ccccc34)cc2)CC1,THLE3,imaging,72 h,5.06
COc1cccc2c1C(=O)c1c(O)c3c(c(O)c1C2=O)C[C@@](O)(C(=O)CO)C[C@@H]3O[C@H]1C[C@H](N)[C@H](O)[C@H](C)O1,HEK-293T,MTT,24 h,5.86
COc1ccc(NC(=O)Nc2ccc(-c3cn(Cc4ccc(Cl)cc4)nn3)cc2)cc1,Huh-7,CCK-8,72 h,< 4.30
O=[N+]([O-])c1cc(I)c(O)c(C=NNc2ccc(Cl)cc2)c1,HEK-293T,MTT,24 h,4.91
CN1CCC(NC2CCc3[nH]c4c(C(N)=O)ccc(-c5ccccc5Cl)c4c3C2)CC1 (stereo not shown),Ramos,,96 h,7.94
